Compound activity (PubChem)
In the library only some 3.1% were active in any assay of this set; here they are far more common.
E-sel inducer: induces E-selectin expression in human endothelial cells. HUVEC E-selectin immunofluorescence imaging; normalized: neutral wells 0, TNF-alpha wells 100. activation, % at 7.58 µM. actives 0.37% (n = 260,000). AID 686992;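 active = mean E-selectin-positive cell signal at least 10% of the positive control, reached in at least 60% of replicates, without over 20% cell loss; inconclusive = no rule given, readout overlaps actives, possibly toxicity-flagged; inactive = the rest, including those meeting only one limit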
Target sequence (P16581 whole entry, looked up): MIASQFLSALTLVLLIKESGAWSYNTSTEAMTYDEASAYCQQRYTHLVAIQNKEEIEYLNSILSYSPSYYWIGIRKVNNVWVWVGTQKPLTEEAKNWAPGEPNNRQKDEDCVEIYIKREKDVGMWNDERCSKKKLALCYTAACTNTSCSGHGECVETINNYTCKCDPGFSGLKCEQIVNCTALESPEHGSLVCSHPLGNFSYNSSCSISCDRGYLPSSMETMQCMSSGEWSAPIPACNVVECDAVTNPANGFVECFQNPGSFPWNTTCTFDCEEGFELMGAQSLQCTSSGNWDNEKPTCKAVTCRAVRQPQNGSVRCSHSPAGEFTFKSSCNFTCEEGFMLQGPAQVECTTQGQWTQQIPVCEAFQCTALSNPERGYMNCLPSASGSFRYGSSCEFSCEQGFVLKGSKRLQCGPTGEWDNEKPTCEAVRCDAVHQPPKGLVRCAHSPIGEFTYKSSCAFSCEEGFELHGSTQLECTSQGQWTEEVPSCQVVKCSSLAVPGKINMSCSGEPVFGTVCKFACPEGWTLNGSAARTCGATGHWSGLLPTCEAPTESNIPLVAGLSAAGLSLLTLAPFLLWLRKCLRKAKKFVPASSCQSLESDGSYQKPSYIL
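Assay system: HUVEC primary endothelial cells. Input: 3,000 HUVEC seeded per well. Doses: one compound dose added by pin transfer. Read-out basis: % PE-positive cells. Benchmarks: TNF-alpha high, DMSO low. Detection: immunofluorescence imaging. Buffer or medium: EGM-2, gelatin.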
Ecoli rRNA inh: inhibitors of bacterial rRNA selective over humanized ribosomes; E. coli WT GFP vs humanized-ribosome RFP mutants, fluorescence, 24 h; active compounds read low; DMSO median 0, no signal -100; GFP signal change (wild-type ribosome), % (test concentration not listed); actives 1.6% (n = 350,000);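 active = significant combined selectivity score with lowered wild-type GFP, culture density cut under 30%, mutant RFP and density less affected; inactive = any of these conditions unmet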
miR122 inh: miR-122 inhibition in Huh7 cells; Huh7 miR-122 Renilla luciferase sensor, 48 h; neutral wells = 0, positive control = 100; activation (reporter increase), % at 12.5 µM; actives 0.3% (n = 340,000); AID 602342;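 active = mean replicate activation score at least 90 and every replicate individually at or above 90; inconclusive = only one of the two criteria met; inactive = neither criterion met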;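 also: higher luciferase means less miR-122 activity so hits act as miR-122 inhibitors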
DENV2 CPE: inhibitors of DENV2 cytopathic effect | DENV2-infected cells, cytopathic effect rescue, plate reader | CPE inhibition, % at 9.99 µM | actives 1.7% (n = 350,000); in the data active = CPE inhibition above about 20%, passing the limit was not always enough; inconclusive = no clear call, values can overlap the other calls; tested in BHK-21 cells
Cneo AK release: causes C. neoformans cell lysis; adenylate kinase release luminescence, 4 h; normalised: neutral wells 0, clomiphene wells 100; lysis activity, % at 15 µM; actives 0.2% (n = 360,000); AID 651654;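 active = mean lysis activity across replicates of at least 80%, whatever share of replicates individually reach that level; inactive = mean lysis activity below 80%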
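Assay system: log-phase C. neoformans yeast / Quantity: yeast cell density of 5 × 10^6 cells/mL / Medium: fresh YPD growth medium / Compound: single dose / Timing: static 4 h at 37 °C with compound, 1 h detection / Measured by: adenylate kinase release luminescence / Read-out: lysis from increased AK signal / Benchmarks: Clomiphene as positive lysis control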
AID977621: growth inhibition of wild-type GFP E. coli, dose response, H69 mutant RFP, cherry-pick; 1,900 tested, under 10 active; E. coli wild-type GFP strain growth, fluorescence, 24 h; activity change, negative = inhibition at 50 µM; shares compounds with Ecoli rRNA inh;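 active = Wild-type ribosome reporter drop at least double the humanized mutant ribosome reporter drop, growth loss under a set limit; inconclusive = no clear call, values can overlap the other calls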;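 also: wild-type GFP and H69 mutant RFP strains grown together 50/50 in each well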
AID977628: growth of wild-type and h24-humanized E. coli strains – h24 mutant RFP vs wild-type GFP, cherry-pick, dose response; shares compounds with Ecoli rRNA inh; E. coli WT GFP strain growth, fluorescence, 24 h; activity change, negative = inhibition at 50 µM; 1,900 tested, under 10 active; AID 977628;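 active = compound lowering the normal-ribosome reporter at least twice as much as the humanized-ribosome reporter, growth loss under a set limit; inconclusive = no clear call, values can overlap the other calls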;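 also: wild-type GFP and h24 humanized RFP strains co-cultured 1 to 1 per well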
Large screens that a line does not name were inactive (follow-up assays come after a bar, where shown).

COc1ccc(-c2cc(C(=O)O)nc3ccc4ccccc4c23)cc1OC	Ecoli rRNA inh -28.9 (no result: Cneo AK release) | AID977621 inactive
CC(=O)N(C)C[C@H]1Oc2cc(C3=CCCCC3)ccc2S(=O)(=O)N([C@@H](C)CO)C[C@H]1C	none (no result: DENV2 CPE, Cneo AK release)
O=C(CCNC(=O)c1ccccc1)Nc1ccc(Cl)c(S(=O)(=O)N2CCCCC2)c1	Ecoli rRNA inh -41 | AID977621 inactive
O=C1c2cccc(OCC(=O)N3CCCc4ccccc43)c2CCN1Cc1cccnc1	Ecoli rRNA inh -26 (no result: E-sel inducer, miR122 inh, Cneo AK release) | AID977621 inactive
CC(=O)Nc1cccc(NC(=O)c2c(-c3c(Cl)cccc3Cl)noc2C)c1	Ecoli rRNA inh -17 (no result: E-sel inducer) | AID977621 inactive | AID977628 inactive
O=C(NCc1ccc(Cl)cc1)c1csc(-c2cccnc2)n1	Ecoli rRNA inh -37 (no result: Cneo AK release) | AID977621 inconclusive
COc1ccc(S(=O)(=O)N2CC3(CN(C(=O)CN(C)C)[C@@H](CO)c4c3c3ccc(OC)cc3n4C)C2)cc1	DENV2 CPE inconclusive (no result: miR122 inh, Cneo AK release)
COc1ccccc1C(=O)COC(=O)c1cccs1	Ecoli rRNA inh -23.9 | AID977621 inactive | AID977628 inactive
Cc1ccc(S(=O)(=O)Nc2ccc3c(c2)C(=O)N([C@@H](C)CO)C[C@@H](C)[C@H](CN(C)C(=O)Nc2ccc(F)cc2)OCCCC[C@@H](C)O3)cc1	none (no result: E-sel inducer)
Cc1cccc(Nc2ncnc3onc(-c4cccc(Cl)c4)c23)c1	none
CCNc1nc(N)c(C(=O)C23CC4CC(CC(C4)C2)C3)s1	Ecoli rRNA inh -23, DENV2 CPE 53 (no result: E-sel inducer) | AID977621 inactive | AID977628 inactive
COc1cccc(S(=O)(=O)N2C[C@H](O)COC[C@@H]3O[C@H](CC(=O)Nc4ccccc4)CC[C@H]32)c1	none
CNC(=O)c1sc(-c2ccccn2)nc1C	Ecoli rRNA inh -23 (no result: miR122 inh, DENV2 CPE, Cneo AK release) | AID977621 inactive | AID977628 inactive
CC(NC(=O)c1ccncc1)c1ccc(Cl)cc1Cl (stereo not drawn)	Ecoli rRNA inh -33 (no result: miR122 inh) | AID977621 inactive | AID977628 inactive
O=C(Cn1c(=O)n(Cc2ccco2)c(=O)c2c3c(sc21)CCCCC3)Nc1ccccc1	none (no result: E-sel inducer, Ecoli rRNA inh, DENV2 CPE)
O=S(=O)(Nc1ccc(-c2cnco2)cc1)c1ccccc1	Ecoli rRNA inh -25 (no result: miR122 inh, Cneo AK release) | AID977621 inactive
CC(=O)OC(COc1cccc(C)c1)Cn1cnc2ccccc21 (stereo not drawn)	Ecoli rRNA inh -36.8 (no result: miR122 inh, Cneo AK release) | AID977621 inactive | AID977628 inconclusive
CCC(=O)Nc1ccc2c(c1)C(=O)N(C)[C@@H]1CC[C@@H](CC(=O)NCC3CC3)O[C@@H]1CO2	none
O=C(CCl)N(c1ccccc1)c1c[nH]c2ccccc12	none (no result: E-sel inducer, Ecoli rRNA inh, DENV2 CPE, Cneo AK release)
C[C@H](CO)N1C[C@H](C)[C@@H](CN(C)Cc2cccnc2)Oc2ncc(-c3ccccc3)cc2C1=O	none
CNC(=O)C1CC(=O)N(Cc2ccc3c(c2)OCO3)C(=Nc2ccc(OC)cc2)S1 (stereo not drawn)	none (no result: E-sel inducer, Ecoli rRNA inh, miR122 inh, DENV2 CPE)
COC(=O)[C@@H](Cc1c[nH]c2ccccc12)NCc1cccc(B(O)O)c1	Ecoli rRNA inh -20 | AID977621 inconclusive
COC(=O)c1cc2ccccc2n1S(=O)(=O)c1ccccc1	Ecoli rRNA inh -32 | AID977621 inactive | AID977628 inactive
Cc1ccc(Cl)cc1N1CCN(S(C)(=O)=O)CC1	Ecoli rRNA inh -35.4 (no result: E-sel inducer, miR122 inh) | AID977628 inconclusive
CO[C@@H]1CN(C)C(=O)c2ccc(NC(=O)Cc3ccccc3)cc2OC[C@H](C)N(C(C)=O)C[C@H]1C	none
COc1ccc(-c2nn(-c3ccccc3)cc2/C=N/NS(=O)(=O)c2ccccc2)cc1	none (no result: E-sel inducer, Ecoli rRNA inh, DENV2 CPE, Cneo AK release)
Cc1ccc(S(=O)(=O)N[C@@H]2CC[C@@H](CC(=O)N3CCC(Cc4ccccc4)CC3)O[C@H]2CO)cc1	none (no result: miR122 inh)
CN(C)CCCNC(=O)C[C@H]1CC[C@@H]2[C@H](COc3ccc(NC(=O)C4CCC4)cc3C(=O)N2C)O1	none
O=C(C[C@H]1CC[C@H](NC(=O)Nc2ccccc2F)[C@H](CO)O1)NCc1ccc(-c2ccccc2)cc1	Ecoli rRNA inh -20 (no result: miR122 inh, Cneo AK release) | AID977621 inactive | AID977628 inconclusive
COc1cc2c(cc1OC)CN(C(=O)/C=C/c1ccccc1[N+](=O)[O-])CC2	none (no result: E-sel inducer, miR122 inh)
O=C(Nc1nc2ccccc2n1CCN1CCOCC1)c1ccccc1	Ecoli rRNA inh -16.5 (no result: E-sel inducer) | AID977621 inactive | AID977628 inactive
